Bioassay records from PubChem.
Hep lipid drop = modulators of hepatic lipid droplet formation. inhibition, % at 6.5 µM. 240,000 tested, 0.4% active. AML12 mouse hepatocytes, oleate lipid droplets, BODIPY imaging;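 active = lipid droplet intensity inhibited by at least 50%, with more than 500 cells counted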
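Test system: AML12 mouse liver cells; schedule: overnight exposure; technique: high-content imaging of BODIPY-stained droplets and DAPI nuclei; read-out: % inhibition of corrected integrated BODIPY droplet signal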
CHT inh = inhibits the human high affinity choline transporter; Q9GZV3; CHT-expressing cells, membrane potential dye, choline response; hits give low values; B-score at 10 µM; 310,000 tested, 0.86% active; AID 488975;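 active = B-score over 3 SD under the library average, and starting fluorescence ratio not unusually high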;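 note: choline stimulus applied at its EC90 after an EC20 pre-addition; B-score computed on integrated fluorescence ratio after choline addition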
Target sequence (Q9GZV3 whole entry, looked up): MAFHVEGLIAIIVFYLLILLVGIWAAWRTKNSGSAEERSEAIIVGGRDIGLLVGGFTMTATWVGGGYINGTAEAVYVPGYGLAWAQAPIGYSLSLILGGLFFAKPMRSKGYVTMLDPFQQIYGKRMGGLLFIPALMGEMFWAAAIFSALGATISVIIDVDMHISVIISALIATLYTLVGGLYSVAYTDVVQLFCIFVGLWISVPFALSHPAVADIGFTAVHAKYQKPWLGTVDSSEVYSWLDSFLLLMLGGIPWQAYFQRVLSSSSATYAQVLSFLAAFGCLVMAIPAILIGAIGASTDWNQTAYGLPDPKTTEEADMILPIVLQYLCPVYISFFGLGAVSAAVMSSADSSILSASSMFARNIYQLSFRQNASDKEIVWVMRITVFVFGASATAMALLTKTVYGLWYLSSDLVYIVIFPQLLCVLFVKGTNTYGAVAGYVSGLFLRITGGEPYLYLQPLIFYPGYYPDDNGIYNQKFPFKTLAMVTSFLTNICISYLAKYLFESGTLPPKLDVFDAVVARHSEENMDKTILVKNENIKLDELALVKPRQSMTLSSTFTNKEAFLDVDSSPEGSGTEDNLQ
HSF1 inh = HSF1 inhibition; NIH3T3-HGL HSE-luciferase, MG132-induced, luminescence 8 h; hits give low values; activity change, negative = inhibition, % at 7.5 µM (by protocol); 300,000 tested, 0.77% active;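 active = more than half of replicate wells show activity change below -50%, luminescence cut by over half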;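 note: luciferase reports HSF-1 transcriptional activity via heat shock element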
CHT PAM = allosterically activates the human high affinity choline transporter; Q9GZV3; CHT-expressing cells, membrane potential dye, choline EC20; hits give high values; LV-AA mutant CHT in HEK293 cells; B-score at 10 µM; 310,000 tested, 0.49% active;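 active = initial fluorescence not abnormally high and integrated response B-score, plate-corrected, over 3 SD above library mean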
PHOSPHO1 block = inhibitors of human PHOSPHO1 phosphatase; Q8TCT1; recombinant PHOSPHO1, absorbance phosphatase assay; inhibition, % at 13.3 µM; 290,000 tested, 1.1% active; AID 1565; in the data active = inhibition above about 60%
HSF-1 act = increases HSF-1 driven luciferase reporter signal. NIH3T3-HGL HSF-1 luciferase reporter, MG132, 8 h; 100% = twice DMSO control signal. activation, % at 9 µM. AID 504408. 300,000 tested, 1.7% active;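 active = mean replicate activation of at least 50% with a set share of replicates each reaching 50%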
CHT inh conf = human CHT inhibition, confirmatory screen; CHT-expressing cells, choline membrane potential dye; LV-to-AA substituted CHT, HEK293 cells; CHT activity remaining % of control (hits give low values), % at 10 µM; shares compounds with CHT inh; 2,400 tested, 70% active; AID 493221;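 active = choline transporter activity left, mean of duplicates at 10 µM, below buffer-only control mean minus 3 SD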;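 note: depolarization triggered by choline at its EC90 following an EC20 pre-addition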
HEK293 MPD ctr = activity in parental HEK293 cells lacking CHT | membrane potential dye, choline response; active = decrease or increase beyond buffer ±3SD | membrane potential ratio readout (active if shifted either direction beyond buffer ±3SD; no single direction) at 10 µM | 2,400 tested, 4% active | shares compounds with CHT inh | AID 493222;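 note: parental cells lack the transporter so any hit is non-specific; ratio is peak minus trough fluorescence over baseline after EC90 choline challenge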
Numbers stand for hits; i = inactive; nt = not tested or not shown. A selection: hits, their analogues and other compounds. The true share with any hit is near 4.9%.

SMILES	Hep lipid drop	CHT inh	HSF1 inh	CHT PAM	PHOSPHO1 block	HSF-1 act	CHT inh conf	HEK293 MPD ctr
Cn1c(SCc2nc3ccccc3[nH]2)nnc1-c1cnccn1	nt	i	i	i	i	i	nt	nt
Cc1cc(=O)oc2cc(OCC(=O)NC3CCN(Cc4ccccc4)CC3)ccc12	i	i	i	i	i	i	nt	nt
CN1CCCC(CC2Oc3ccccc3Sc3ccccc32)C1 (configuration not stated)	i	-5.2	i	i	i	i	14%	i
C/C(=N\NC(=O)c1ccoc1C)c1cccc2ccccc12	i	-7.6	i	i	i	57	i	i
O=C1C(=O)N(CCc2c[nH]c3ccccc23)C(c2cccnc2)/C1=C(/O)c1ccccc1 (configuration not stated)	i	-6.3	nt	i	i	nt	i	i
Cc1cc(C)cc(OCC(O)CN2CCC(CN3C(=O)c4cccc5cccc(c45)C3=O)CC2)c1 (configuration not stated)	nt	-5.5	i	i	nt	i	58%	i
CCC(C)(C)NC(=O)C(c1ccccn1)N(C(=O)c1csnn1)c1ccc(C)cc1 (configuration not stated)	i	-5.16	i	i	i	i	i	i
COC(=O)c1cc(CC(=O)c2ccc(O)cc2O)c(C)o1	nt	i	i	i	i	i	nt	nt
O=P(O)(C(O)c1ccccc1)C(O)c1ccccc1 (configuration not stated)	nt	i	i	i	nt	i	nt	nt
CC(=O)Nc1c2c3c(cccc3n(C)c1=O)C(=O)c1ccccc1-2	nt	-5.86	i	i	i	i	44.5%	2.42
CCCCNC(=O)/C(C#N)=C/c1ccc(-c2ccc(S(=O)(=O)N3CCOCC3)cc2)o1	i	-4.96	i	i	i	i	68.6%	i
c1cn(CCCNC2=NCCCCC2)cn1	nt	i	i	i	i	i	nt	nt
N/C(CSc1ccc(Cl)cc1)=N\NC(=O)c1ccncc1	i	i	i	i	i	i	nt	nt
CC(=O)OCCCCCCCCCCC[N+]1(C)CCCCC1	i	-8.3	i	i	i	i	27%	i
Cc1nc(SCC(=O)NC(=O)NC2CCCCC2)nc(C)c1C	i	-10.6	i	i	i	i	3.3%	i
COCc1nc2sc3c(c2c(=O)[nH]1)CCCC3	i	i	i	i	i	i	nt	nt
O=c1ccn(-c2cccc(C(F)(F)F)c2)nc1-c1ccn(-c2ccccc2)n1	i	i	i	i	i	i	nt	nt
O=S(=O)(c1ccc(N2CCCC2)nc1)N1CCCC1	i	-5.8	i	i	i	i	43%	i
CCOc1ccc(Nc2cc(C)nc(-n3nc(C)cc3C)n2)cc1	nt	-6.1	i	i	i	i	i	i
CCc1cc(CC)c(/C=N/NC(N)=O)c(CC)c1/C=N/NC(N)=O	i	-9.3	i	i	i	i	19%	i
O=[N+]([O-])c1c(Nc2cccc(O)c2)cc(Cl)c2nonc12	i	-7.4	i	i	i	164	28%	i
c1ccc(NCc2nc3ccccc3n2CCOc2ccccc2)cc1	i	i	i	i	i	i	nt	nt
Cc1ccccc1C(=O)NNC(=S)NC(=O)c1ccc(Cl)cc1Cl	i	-9.3	i	i	100	i	45%	i
Cn1ncc(Cl)c1C(=O)N1CCN(c2ccccc2)CC1	i	i	i	i	i	i	nt	nt
NC(=O)CSc1nnc(-c2ccccn2)n1Cc1ccco1	i	i	i	i	i	i	nt	nt
SMILES	Hep lipid drop	CHT inh	HSF1 inh	CHT PAM	PHOSPHO1 block	HSF-1 act	CHT inh conf	HEK293 MPD ctr
c1cc(Nc2ncnc3sccc23)cc(-c2nnc3n2CCCCC3)c1	nt	-6.01	i	i	i	i	56.5%	i
COc1ccc(N(CC(=O)NCc2ccco2)C(=O)CCC(=O)Nc2nccs2)c(OC)c1	i	i	i	i	i	i	nt	nt
CC(=O)NCCC(=O)N1CCCC(CNC(=O)c2ccc(-c3ccccc3)cc2)C1 (configuration not stated)	i	i	i	i	i	i	nt	nt
COC(=O)c1ccc(NC(=O)Cn2nc(-c3ccncc3)nc2SCC(=O)Nc2nccs2)cc1	nt	i	i	i	i	i	nt	nt
c1ccc(-c2csc(NC3=NCCCCC3)n2)cc1	i	-7.1	i	i	i	i	i	i
Cc1ccc(CSc2nnc(CCNC(=O)OC(C)(C)C)o2)cc1	i	-5.3	i	i	i	i	69%	i
CCOC(=O)N1CCC(Nc2ncnc3c2cnn3-c2ccc(C)cc2C)CC1	i	-6.9	i	i	i	i	i	i
CCc1ncc(C)[nH]1	i	i	i	i	i	i	nt	nt
Cc1ccn2cc(CCNC(=O)CC(C)(C)C)nc2c1	i	i	i	i	i	i	nt	nt
CCc1ccc2oc(C(=O)NCC(c3ccc(OC)cc3)N3CCCCC3)c(C)c2c1 (configuration not stated)	i	-6	i	i	i	i	61%	i
Cc1cc(S(=O)(=O)NCc2ccncc2)c(C)cc1Br	i	-5.01	i	i	i	i	67.0%	i
COc1ccc(N2CCN(C(=O)CCCC(=O)c3ccccc3)CC2)cc1	i	i	i	i	i	i	nt	nt
CC1COC(=O)C(NNc2ccc(Cl)c(Cl)c2)=N1 (configuration not stated)	i	i	i	i	i	i	nt	nt
COc1ccc(C(=O)NC(C)Cc2cnccn2)cc1OC1CCN(C(C)C)CC1 (configuration not stated)	i	-7	i	i	i	i	28%	i
CCCn1c(=O)c(C(=O)NCc2ccccn2)c(O)c2ccccc21	i	-5.7	nt	i	i	nt	i	i
COc1cccc(/C=C/C(=O)c2c(O)cc(C)oc2=O)c1O	nt	i	i	i	i	i	nt	nt
Cc1ccc(N2C(=O)Nc3ccccc3C2(O)C(=O)NCCCOC(C)C)cc1C (configuration not stated)	nt	i	i	i	nt	i	nt	nt
C/C(=N\N=C(N)N)c1cc(Cl)ccc1Cl	i	i	i	i	i	i	nt	nt
O=C(N/N=C/c1ccco1)C(O)C(O)C(=O)N/N=C/c1ccco1 (configuration not stated)	i	i	i	i	i	i	nt	nt
O=C(CCNS(=O)(=O)c1ccc(Cl)cc1)NCc1cccs1	i	i	i	i	i	i	nt	nt
O=C(C[n+]1cc(Br)cc2ccccc21)c1ccc(Cl)cc1	i	-6.9	i	i	i	i	32%	i
CCN(CC)CCCCCCCCOC(=O)c1cc(OC)c(OC)c(OC)c1	nt	-5.37	nt	i	nt	nt	19.8%	i
